This passage reports Activity and EC50 results from ChEMBL document CHEMBL1221202, “Small-molecule pheromones that control dauer development in Caenorhabditis elegans” (Nat Chem Biol, 2007).

The test system of assay [1] is Caenorhabditis elegans. As to the kind of experiment: Induction of dauer formation in Caenorhabditis elegans Bristol ocr-2(ak47) mutant at 20 degC. Type of assay: functional, organism-based. The procedure, abridged:
(§1)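 Dauer formation assay: eggs were laid on agar plates containing a range of ascaroside concentrations plus a small amount of food, and percent dauer formation was scored. Stock worms were maintained at 20–23 °C on NG plates made with Noble agar and seeded with E. coli OP50.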

Assay [2] deals with Caenorhabditis elegans. Briefly: Induction of dauer formation in Caenorhabditis elegans Bristol tax-2(p691) mutant at 20 degC. It counts as functional, organism-based. A digest of the protocol: as §1
For assay [3], the system named is Caenorhabditis elegans. Briefly: Induction of dauer formation in Caenorhabditis elegans Bristol osm-9(ky10) mutant at 20 degC. It counts as functional, organism-based. A digest of the protocol: as §1
In assay [4] the test system is Caenorhabditis elegans. Briefly: Induction of dauer formation in Caenorhabditis elegans Bristol daf-7(1372) mutant at 20 degC. Type of assay: functional, organism-based. A digest of the protocol:
as §1

Assay [5] deals with Caenorhabditis elegans. Briefly: Induction of dauer formation in wild type Caenorhabditis elegans Bristol […] at 20 degC. Type of assay: functional, organism-based. The procedure, abridged:
(§2)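 Wild-type N2 eggs were laid on plates containing a range of ascaroside concentrations plus a little food, then held at 20 °C or 25 °C, and percent dauer formation was scored. Each value is the mean of three experiments. EC50 was taken as half-maximal activity from a sigmoidal fit with the lower limit fixed at 0 and the upper limit left free.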

Assay [6] concerns Caenorhabditis elegans. As to the kind of experiment: Induction of dauer formation in Caenorhabditis elegans Bristol egl-4(ks61) mutant at 20 degC. It counts as functional, organism-based. The procedure, abridged:
as §1

For assay [7], the system named is Caenorhabditis elegans. Briefly: Induction of dauer formation in wild type Caenorhabditis elegans Bristol […] at 25 degC. It counts as functional, organism-based. The procedure, abridged: as §2
In assay [8] the test system is Caenorhabditis elegans. Briefly: Induction of dauer formation in Caenorhabditis elegans Bristol tax-4(p678) mutant at 20 degC. Type of assay: functional, organism-based. A digest of the protocol:
as §1

Assay [9] relates to Caenorhabditis elegans. Briefly: Induction of dauer formation in wild type Caenorhabditis elegans Bristol N2 at 73 uM.

Molecules are shown by their SMILES. Activity calls are given as the source filed them. No cut-off for these calls is given here.

Broadly, the EC50 is the concentration at which the effect is half-maximal. A lower EC50 goes with a more potent agent.

On to `C[C@H](CCCCC(=O)O)O[C@@H]1O[C@@H](C)[C@H](O)C[C@H]1O` [DAUMONE], for which the result in the assay on Caenorhabditis elegans [1], in the assay on Caenorhabditis elegans [2], in the assay with Caenorhabditis elegans [3], in the assay on Caenorhabditis elegans [4], with Caenorhabditis elegans [6] and in the assay on Caenorhabditis elegans [8] was inactive. The EC50 with Caenorhabditis elegans [5] came out at 88000 nM; with Caenorhabditis elegans [7], 18000 nM.
Regarding `CC(=O)CC[C@@H](C)O[C@@H]1O[C@@H](C)[C@H](O)C[C@H]1O`, the outcome with Caenorhabditis elegans [1], in the assay with Caenorhabditis elegans [2], with Caenorhabditis elegans [3], in the assay on Caenorhabditis elegans [4], in the assay on Caenorhabditis elegans [6] and in the assay with Caenorhabditis elegans [8] was inactive. The result with Caenorhabditis elegans [9] was Active. Also, the EC50 in the assay with Caenorhabditis elegans [5] was 460 nM; in the assay on Caenorhabditis elegans [7] it was 120 nM.
For the molecule `C[C@H](CCCC/C=C/C(=O)O)O[C@@H]1O[C@@H](C)[C@H](O)C[C@H]1O`, the outcome in the assay on Caenorhabditis elegans [1], with Caenorhabditis elegans [2], in the assay on Caenorhabditis elegans [3], with Caenorhabditis elegans [4], in the assay on Caenorhabditis elegans [6] and in the assay on Caenorhabditis elegans [8] was inactive. Besides, the result in the assay with Caenorhabditis elegans [9] was Active. Moreover, the EC50 with Caenorhabditis elegans [5] is 1100 nM; in the assay on Caenorhabditis elegans [7], 370 nM.
